Measurements: ChEMBL document CHEMBL4699498 (J Med Chem, 2020)
Calls of active or inactive are those of the source. No cut-off for these calls is given here.

Legend:
CAPAN-1 [1] = assay: Antiproliferative activity against human CAPAN-1 cells assessed as cell growth inhibition incubated for 13 days by CCK-8 assay; type: functional, cell-based; conditions: CAPAN-1, 312 h
In short: (§1)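 Cells were sub-cultured at least twice and seeded for 24 h before dosing. Compounds came from 10 mM DMSO stocks, given as 10 points of 3-fold serial dilution starting at 10-20 μM. Incubation was about 7 days (Capan-1 13 days) at 37 °C, 5% CO2. Read-out was CCK-8 absorbance at 450 nm, as % growth versus DMSO wells (duplicate wells). IC50 was fitted by nonlinear regression; three independent experiments.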

[2] = target: T1, Protein cereblon/Poly [ADP-ribose] polymerase 1 (Homo sapiens, UniProt P09874+Q96SW2); assay: Protac activity at CRBN/PARP1 in human MDA-MB-436 cells assessed as induction of PARP1 degradation at 1 to 1000 nM incubated for 24 hrs by Western blot analysis; type: cell-based; conditions: dose nM 1-1000, time 24.0 hrs
In short: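 PARP1 immunoblot of MDA-MB-436 lysates after 24 h exposure at 1, 10, 100 and 1000 nM; RIPA lysis, 20-30 µg protein per lane, β-tubulin as loading control, band density normalized to DMSO control.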
Target sequence in this assay (P09874 2-1014 limits assumed): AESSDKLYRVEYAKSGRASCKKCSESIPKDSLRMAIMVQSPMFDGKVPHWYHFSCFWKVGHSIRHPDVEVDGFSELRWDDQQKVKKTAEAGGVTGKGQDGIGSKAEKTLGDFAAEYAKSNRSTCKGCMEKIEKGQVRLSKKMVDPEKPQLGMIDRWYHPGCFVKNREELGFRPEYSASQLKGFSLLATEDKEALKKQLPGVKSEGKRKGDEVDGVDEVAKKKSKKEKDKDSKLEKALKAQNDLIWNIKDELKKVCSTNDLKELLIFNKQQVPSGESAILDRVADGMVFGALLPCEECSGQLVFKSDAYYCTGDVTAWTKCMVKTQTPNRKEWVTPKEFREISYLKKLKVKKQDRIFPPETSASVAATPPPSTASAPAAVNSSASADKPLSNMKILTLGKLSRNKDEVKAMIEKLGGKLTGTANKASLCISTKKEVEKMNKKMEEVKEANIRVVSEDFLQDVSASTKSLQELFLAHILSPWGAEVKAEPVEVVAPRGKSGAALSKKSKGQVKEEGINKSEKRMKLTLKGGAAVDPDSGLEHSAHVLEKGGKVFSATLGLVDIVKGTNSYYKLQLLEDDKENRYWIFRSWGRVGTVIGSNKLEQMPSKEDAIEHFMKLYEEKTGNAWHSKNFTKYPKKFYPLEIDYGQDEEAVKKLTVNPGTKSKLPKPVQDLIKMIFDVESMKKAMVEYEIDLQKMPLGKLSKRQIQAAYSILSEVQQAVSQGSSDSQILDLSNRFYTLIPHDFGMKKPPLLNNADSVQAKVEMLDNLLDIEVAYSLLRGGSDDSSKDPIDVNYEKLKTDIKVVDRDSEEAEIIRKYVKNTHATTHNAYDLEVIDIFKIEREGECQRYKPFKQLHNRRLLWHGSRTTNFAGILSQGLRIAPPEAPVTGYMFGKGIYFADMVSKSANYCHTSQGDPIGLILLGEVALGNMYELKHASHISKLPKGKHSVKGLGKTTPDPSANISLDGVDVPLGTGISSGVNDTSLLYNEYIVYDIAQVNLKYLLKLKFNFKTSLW
Target sequence in this assay (Q96SW2 whole entry partner): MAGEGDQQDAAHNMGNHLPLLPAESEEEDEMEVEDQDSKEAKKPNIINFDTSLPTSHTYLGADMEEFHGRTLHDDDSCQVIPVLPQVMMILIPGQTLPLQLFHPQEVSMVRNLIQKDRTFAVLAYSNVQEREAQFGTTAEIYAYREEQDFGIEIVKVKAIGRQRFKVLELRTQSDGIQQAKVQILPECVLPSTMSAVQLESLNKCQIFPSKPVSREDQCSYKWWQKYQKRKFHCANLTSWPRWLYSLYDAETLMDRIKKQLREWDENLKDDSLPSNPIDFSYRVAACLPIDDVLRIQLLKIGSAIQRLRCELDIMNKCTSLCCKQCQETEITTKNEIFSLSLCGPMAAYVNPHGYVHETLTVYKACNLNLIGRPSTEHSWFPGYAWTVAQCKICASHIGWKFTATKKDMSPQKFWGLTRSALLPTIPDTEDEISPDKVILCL

[3] = target: T1, Protein cereblon/Poly [ADP-ribose] polymerase 1; assay: Protac activity at CRBN/PARP1 in human SW620 cells assessed as reduction in PARP1 protein level at 0.01 to 10 uM incubated for 12 hrs by western blot analysis; type: cell-based; conditions: SW-620, dose microM 0.01-10, time 12.0 hrs
In short: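 MDA-MB-436 or SW620 cells dosed at 1, 10, 100, 1000 nM and 10 µM for 12 h; PARP1 assessed by western blot of RIPA lysates (20-30 µg protein), β-tubulin as loading control.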
Target sequence in this assay (P09874 2-1014 limits assumed): as the sequence (P09874 2-1014 limits assumed) above
Target sequence in this assay (Q96SW2 whole entry partner): as the sequence (Q96SW2 whole entry partner) above

[4] = target: T1, Protein cereblon/Poly [ADP-ribose] polymerase 1; assay: Protac activity at CRBN/PARP1 in human CAPAN-1 cells assessed as induction of PARP1 degradation incubated for 24 hrs by Western blot analysis; type: cell-based
In short: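 Capan-1 cells were treated 24 h (1-1000 nM, or a wider dose range for DC50). Lysis was in RIPA buffer with protease inhibitors, and 20-30 μg protein was blotted. PARP1 was normalized to β-tubulin and to DMSO control, quantified by densitometry. DC50 came from two independent experiments.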
Target sequence in this assay (P09874 whole entry): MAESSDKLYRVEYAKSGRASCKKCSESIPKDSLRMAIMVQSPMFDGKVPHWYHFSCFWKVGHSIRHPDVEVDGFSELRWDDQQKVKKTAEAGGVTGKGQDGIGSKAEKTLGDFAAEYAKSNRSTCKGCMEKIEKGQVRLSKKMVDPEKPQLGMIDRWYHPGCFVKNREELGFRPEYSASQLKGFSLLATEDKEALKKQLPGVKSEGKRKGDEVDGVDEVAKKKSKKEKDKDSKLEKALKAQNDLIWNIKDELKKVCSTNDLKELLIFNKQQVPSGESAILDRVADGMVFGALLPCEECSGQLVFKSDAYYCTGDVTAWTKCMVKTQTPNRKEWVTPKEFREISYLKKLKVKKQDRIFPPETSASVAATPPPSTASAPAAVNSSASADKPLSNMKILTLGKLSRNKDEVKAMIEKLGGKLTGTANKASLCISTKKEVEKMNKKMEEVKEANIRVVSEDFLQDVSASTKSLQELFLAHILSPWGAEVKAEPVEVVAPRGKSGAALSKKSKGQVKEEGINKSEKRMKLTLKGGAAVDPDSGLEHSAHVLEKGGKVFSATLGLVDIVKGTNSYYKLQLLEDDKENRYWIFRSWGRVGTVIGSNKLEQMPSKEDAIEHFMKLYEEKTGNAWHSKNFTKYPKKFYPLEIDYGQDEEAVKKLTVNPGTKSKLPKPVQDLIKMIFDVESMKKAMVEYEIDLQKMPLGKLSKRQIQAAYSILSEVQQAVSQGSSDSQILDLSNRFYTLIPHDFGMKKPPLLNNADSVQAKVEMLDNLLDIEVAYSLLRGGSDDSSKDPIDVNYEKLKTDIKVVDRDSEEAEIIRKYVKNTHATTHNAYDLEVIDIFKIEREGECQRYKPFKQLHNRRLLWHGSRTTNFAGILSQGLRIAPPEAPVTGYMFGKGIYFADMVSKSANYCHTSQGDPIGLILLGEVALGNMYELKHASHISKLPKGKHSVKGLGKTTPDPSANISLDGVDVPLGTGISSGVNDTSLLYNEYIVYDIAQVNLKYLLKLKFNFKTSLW
Target sequence in this assay (Q96SW2 whole entry): as the sequence (Q96SW2 whole entry partner) above

PC-3 = assay: Antiproliferation activity against human PC-3 assessed as cell growth inhibition incubated for 7 days by CCK-8 assay; type: functional, cell-based; conditions: time 7.0 day; in short: as §1
[5] = target: T1, Protein cereblon/Poly [ADP-ribose] polymerase 1; assay: Protac activity at CRBN/PARP1 in human MDA-MB-436 cells assessed as induction of PARP1 degradation by measuring PARP1 level at 100 nM pretreated for 2 hrs followed by compound washout and measured after 24 hrs by Western blot analysis; type: cell-based
In short: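 MDA-MB-436 cells pretreated 2 h at 100 nM, compound washed out, cells harvested at various times up to 24 h afterwards; PARP1 versus vehicle-treated cells by western blot, β-tubulin loading control.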
Target sequence in this assay (P09874 2-1014 limits assumed): as the sequence (P09874 2-1014 limits assumed) above
Target sequence in this assay (Q96SW2 whole entry partner): as the sequence (Q96SW2 whole entry partner) above

[6] = target: T1, Protein cereblon/Poly [ADP-ribose] polymerase 1; assay: Protac activity at CRBN/PARP1 in human 22Rv1 cells assessed as induction of PARP1 degradation at 30 nM incubated for 1 to 24 hrs by Western blot analysis; type: cell-based; conditions: time hrs 1-24
Target sequence in this assay (P09874 2-1014 limits assumed): as the sequence (P09874 2-1014 limits assumed) above
Target sequence in this assay (Q96SW2 whole entry partner): as the sequence (Q96SW2 whole entry partner) above

[7] = target: Poly [ADP-ribose] polymerase 1 (Homo sapiens, UniProt P09874); assay: Inhibition of recombinant human C-terminal His-tagged PARP1 expressed in Sf9 insect cells preincubated for 20 mins in presence of activated DNA followed by […] addition and further incubated for 2 hrs by chemiluminescence assay
SW-620 [8] = assay: Antiproliferation activity against human SW620 assessed as cell growth inhibition incubated for 7 days by CCK-8 assay; type: functional, cell-based; conditions: time 7.0 day; in short: as §1
SW-620 [9] = assay: Potentiation of MMS induced cytotoxicity against human SW-620 cells preincubated for 1 hr followed by addition of MMS measured after 5 days by CCK-8 assay; type: functional, cell-based; conditions: dose nM 3-300, time 1.0 hrs
In short: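 SW620 cells (1000/well) were attached for 24 h, then preincubated 1 h with DMSO or a single compound concentration (3, 10, 100 or 300 nM). MMS was then added at 0-15 μg/mL (final concentration not stated). Incubation ran 5 days, followed by CCK-8 read at 450 nm. Growth was expressed as % of DMSO-only wells, mean of three wells.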

NCM460 = assay: Cytotoxicity against human NCM460 cells assessed as reduction in cell viability incubated for 120 hrs by CCK-8 assay; type: cell-based; conditions: ncm460, 120 h
[10] = Plasma concentration in ICR mouse at 25 mg/kg, ip at 0.25 hrs postinjection by LC-tandem mass spectrometry analysis; type: ADME, organism-based
[11] = Plasma concentration in ICR mouse at 25 mg/kg, ip at 8 hrs postinjection by LC-tandem mass spectrometry analysis; type: ADME, organism-based
In short: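 Female ICR mice (20-23 g, 6-7 weeks old, n = 3) received a single 25 mg/kg intraperitoneal dose formulated in 5% DMSO/15% Solutol HS15/80% D5W. Plasma was sampled at 0.5, 1, 2, 4, 6, 8 and 24 h and protein-precipitated with methanol. Compound was quantified by LC-MS/MS against a standard curve.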

CAPAN-1 [12] = assay: Antitumor activity against Capan1 cells xenografted in Balb/c mouse assessed as tumor growth inhibition at 25 mg/kg, ip administered 5 times a week for 3 weeks; type: functional, organism-based
In short: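 Male BALB/c nude mice (5-6 weeks old) carried subcutaneous Capan-1 xenografts (5×10^6 cells, right armpit). At ~150 mm³ they were randomized (6 per group). Dosing was 100 mg/kg by oral gavage daily for 21 days, or 25 mg/kg intraperitoneally 5 times a week for 3 weeks. Vehicle was 5% DMSO/20% PEG400/10% Cremophor EL/65% saline. Tumor volume was (length/2)×width², measured 2-3 times weekly.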

[13] = Acute toxicity in Balb/c mouse assessed as lethality at 25 to 50 mg/kg, ip administered 5 times a week for 3 weeks; type: organism-based; conditions: in vivo, 504 h
In short: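 Male BALB/c nude mice (5–6 weeks) received 5×10^6 Capan-1 cells s.c. in the right armpit. At a mean tumour volume of about 150 mm³, mice were randomised by tumour volume and body weight, 6 per group. Dosing was i.p. in 5% DMSO/20% PEG400/10% Cremophor EL/65% saline, once daily five times per week for 3 weeks. Body weight was measured 2–3 times weekly.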

CAPAN-1 [14] = assay: Potentiation of cisplatin induced antitumor activity against CAPAN-1 cells xenografted in Balb/c mouse at 50 mg/kg, ip qd administered for 5 days measured on day 16; type: functional, organism-based; conditions: time 16.0 day
In short: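 Male BALB/c nude mice carried Capan-1 xenografts (5×10^6 cells s.c.), randomized at ~150 mm³ (6 per group). Treatment was 25 or 50 mg/kg intraperitoneally or 100 mg/kg by oral gavage, once daily on days 0-4. Cisplatin 6 mg/kg in saline was given intraperitoneally on day 2, 45 min after the partner drug. Tumor volume and body weight were measured 2-3 times weekly.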

[15] = target: T1, Protein cereblon/Poly [ADP-ribose] polymerase 1; assay: Protac activity at CRBN/PARP1 in human SW-620 cells assessed as induction of PARP1 degradation at 30 nM measured after 2 hrs by Western blot analysis
Target sequence in this assay (P09874 2-1014 limits assumed): as the sequence (P09874 2-1014 limits assumed) above
Target sequence in this assay (Q96SW2 whole entry partner): as the sequence (Q96SW2 whole entry partner) above

Chain of Poly [ADP-ribose] polymerase 1 (P09874 whole entry): as the sequence (P09874 whole entry) above

In the case of `O=C(CCCCCCCCCCC(=O)N1CCN(C(=O)c2cc(Cc3n[nH]c(=O)c4ccccc34)ccc2F)CC1)NCCNc1cccc2c1C(=O)N(C1CCC(=O)NC1=O)C2=O` (configuration not stated), the IC50 (CAPAN-1 [1]) is reported as 56 nM, the Activity [2] is reported as “Active” and the Activity [3] is reported as “Active”. For the same molecule, the DC50 [4] was 6.72 nM, the Activity (PC-3) was “Active” and the Activity [5] was “Below limit of detection”. For the same molecule, the Activity [6] was “Active”, the IC50 [7] was 2.3 nM and the Activity (SW-620 [8]) was “Active”. For the same molecule, the Activity (SW-620 [9]) was “Dose-dependent effect”, the Activity (NCM460) was “Non-Toxic” and the concentration at 0.25 h [10] was 2100 nM. The concentration at 8 h [11] was 95 nM, the Activity (CAPAN-1 [12]) was “Active” and the Activity [13] was “Non-Toxic”. The Activity (CAPAN-1 [14]) was “Active” and the Activity [15] was “Active”.
